This note sets out measurements from ChEMBL document CHEMBL3526065, “Metabolism of [6]-shogaol in mice and in cancer cells” (Drug Metab Dispos, 2012).

For data set [1], the system named is HCT-116. In words: Induction of apoptosis in human HCT116 cells assessed as apoptotic cells at 80 uM after 24 hrs by TUNEL assay. It is filed as functional. The procedure, abridged: (§1)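 HCT-116 or H-1299 cells seeded at 1.0 × 10⁵/well, after 24 h exposed for 24 h to compound (10–80 μM) or DMSO control. Cells were proteinase K-pretreated, formaldehyde-fixed, and slide-mounted for peroxidase TUNEL staining. Ten fields per slide counted at 400×; brown-nucleus cells given as percentage of total cells; mean ± S.E., n = 10.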

Another data set relates to HT-29. In words: Drug level in human HT-29 cells treated with 10 uM [6]-shogaol by HPLC-ECD analysis. It is filed as ADME, cell-based. The gist of the method:
(§2)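 Cells (1.0 × 10⁶) attached 24 h in six-well plates, then exposed to 10 μM final in McCoy's 5A with 10% FBS. Extracted with equal volume acetonitrile, diluted 5-fold, analysed by HPLC with electrochemical detection.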

The nature of data set [2]: Drug level in human HCT116 cells treated with 10 uM [6]-shogaol after 24 hrs by HPLC-ECD analysis. It counts as ADME, cell-based. The conditions noted are these: hct-116, 24 h. The procedure, abridged: as §2
Data set [3] is described as follows: Drug level in mouse CL-13 cells treated with 10 uM [6]-shogaol by HPLC-ECD analysis. It is filed as ADME, cell-based. The procedure, abridged: as §2
Data set [4] can be described thus: Drug level in human H1299 cells treated with 10 uM [6]-shogaol after 24 hrs by HPLC-ECD analysis. It is filed as ADME, cell-based. The settings on record: nci-h1299, 24 h. The gist of the method: as §2
Data set [5] deals with HCT-116. In words: Induction of apoptosis in human HCT116 cells assessed as apoptotic cells at 40 uM after 24 hrs by TUNEL assay. It counts as functional. The gist of the method: as §1
A short description of data set [6]: Drug level in mouse CL-13 cells treated with 10 uM [6]-shogaol after 24 hrs by HPLC-ECD analysis. The settings on record: cl-13, 24 h. It is filed as ADME, cell-based. The procedure, abridged: as §2
In data set [7] the test system is NCI-H1299. In words: Induction of apoptosis in human H1299 cells assessed as apoptotic cells at 40 uM after 24 hrs by TUNEL assay. It is filed as functional. The procedure, abridged:
as §1

Data set [8] is described as follows: Cytotoxicity against human H1299 cells assessed as growth inhibition after 24 hrs by MTT assay. The conditions noted are these: NCI-H1299, 24 h. It is filed as functional, cell-based. The procedure, abridged: (§3)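 Cells seeded at 3000/well, attached 24 h at 37°C, then exposed to test agents (0–80 μM, 0.1% DMSO final) for 24 h in McCoy's 5A with 10% FBS. Medium replaced with 2.41 mM MTT for 3 h at 37°C; formazan dissolved in DMSO, absorbance 550 nm. Viability as percentage of DMSO control; mean ± S.D., n = 6.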

Data set [9] in a line: Cytotoxicity against human HCT116 cells assessed as growth inhibition after 24 hrs by MTT assay. It counts as functional, cell-based. The conditions noted are these: HCT-116, 24 h. The gist of the method: as §3
For orientation: Formazan colour is commonly taken as a measure of viable cells.

The nature of data set [10]: Drug level in C57BL/6J mouse feces treated with [6]-shogaol at 200 mg/kg, po by HPLC-ECD analysis relative to control. On the set-up: dose 200 mg/kg, route oral. It counts as ADME, organism-based. The settings on record: in vivo. The procedure, abridged:
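Female C57BL/6J mice gavaged once with 200 mg/kg in corn oil, or corn oil alone (n = 5 each). 24-h feces collected in metabolic cages. Feces extracted by sonication 90 min in MeOH/H2O (50/50) + 0.1% acetic acid, centrifuged, diluted fivefold. Analysed by HPLC with electrochemical array detection (Gemini C18, phosphate/acetonitrile/THF gradient), compared against vehicle controls.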

Data set [11] deals with NCI-H1299. In words: Induction of apoptosis in human H1299 cells assessed as apoptotic cells at 80 uM after 24 hrs by TUNEL assay. It is filed as functional. The gist of the method: as §1

Turning to `CCCCCCCC(O)CCc1ccc(O)c(OC)c1` (configuration not stated), the Activity was found to be 16.9% with HCT-116 [1], 9.6% with HCT-116 [5], 7.4% in the data set with NCI-H1299 [7] and 15.4% with NCI-H1299 [11]. Also, the Drug metabolism result (in the data set with HT-29; in [2]; in data set [3]; in data set [4]; in [6]) was “metabolite_detected” in each case. In addition, the IC50 (as a rule, the concentration needed to halve the response being measured) in [8] is 77.7 µM; in data set [9] it was 82.2 µM. Also, in data set [10], the Drug excretion result was “metabolite_detected”.
